Measured values taken from ChEMBL document CHEMBL4270642, “Boronic ester-linked macrocyclic lipopeptides as serine protease inhibitors targeting Escherichia coli type I signal peptidase” (Eur J Med Chem, 2018).
≈ marks a conversion by molar mass, not a printed value. One block for each molecule: values may come before it.

How the values were obtained:
Signal peptidase I = Signal peptidase I (Escherichia coli K-12, UniProt P00803); assay: Inhibition of Escherichia coli type 1 signal peptidase lepB preincubated for 10 mins followed by Dabcyl-VGGTATAYGAFSRPGLE-(EDANS)-OH substrate addition measured after 2 hrs by FRET based assay
Chain of Signal peptidase I (P00803 whole entry): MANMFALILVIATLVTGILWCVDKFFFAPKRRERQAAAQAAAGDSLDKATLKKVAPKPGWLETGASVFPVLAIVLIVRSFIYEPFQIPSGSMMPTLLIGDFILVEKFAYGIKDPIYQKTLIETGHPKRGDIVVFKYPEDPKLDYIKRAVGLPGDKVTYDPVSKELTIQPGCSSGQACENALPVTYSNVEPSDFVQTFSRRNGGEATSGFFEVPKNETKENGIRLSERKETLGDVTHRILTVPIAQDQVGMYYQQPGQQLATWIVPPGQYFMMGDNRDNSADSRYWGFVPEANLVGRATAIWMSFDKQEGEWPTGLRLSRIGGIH
Method in brief: (§1)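 EcLepB (about 50 nM estimated) preincubated 10 min with compound. Reaction started with Dabcyl/EDANS FRET peptide at 8 µM final (Km 20 µM). Fluorescence followed continuously at 535 nm, 22 °C, for 2 h. Cleavage rates plotted against inhibitor concentration; IC50 from non-linear regression of sigmoidal dose-response curves.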

Escherichia coli [1] = assay: Antibacterial activity against Escherichia coli ATCC 25922 after 16 to 20 hrs by broth microdilution method; format: functional
Method in brief: (§2)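 Broth microdilution in cation-adjusted Mueller-Hinton II per EUCAST/CLSI; two-fold compound series 64 down to 0.25 µg/mL final. Inoculum from fresh colonies (non-selective agar, 18-24 h, 35 ± 2 °C), adjusted to 0.5 McFarland, diluted to about 5 × 10^5 CFU/mL final. Static incubation 16-20 h at 35 ± 2 °C; MIC read visually as complete growth inhibition against medium-only wells.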

[2] = Hemolytic activity in human RBC at 100 uM after 45 mins by spectrophotometric method relative to control; format: ADME, cell-based, Erythrocyte; conditions: red blood cells (erythrocytes), read-out: Activity
Method in brief: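 Heparinized human blood; red cells washed three times in Tyrode buffer pH 7.4. Compound at 100 µM final with 1% DMSO and 50% RBC, shaken (250 rpm) 45 min at 37 °C. Cells pelleted (1000 × g, 10 min); supernatant haemoglobin at 540 nm. Percent lysis relative to buffer-only and 2% Triton X-100 controls.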

HepG2 = assay: Cytotoxicity against human HepG2 cells after 72 hrs by FMSA; format: cell-based; conditions: HepG2, 72 h
Method in brief: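 HepG2 (ATCC) grown in EMEM with 10% FBS, pen/strep, 2 mM L-glutamine, used up to 20 passages. Seeded at 1000 cells/well, cultured overnight, then dosed acoustically from DMSO stocks. Eight two-fold dilutions in duplicate from top 64 or 32 µM; 72 h at 37 °C, 5% CO2. Fluorescein diacetate hydrolysis read at ex 485/em 530 nm; IC50 by non-linear regression.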

[3] = target: Signal peptidase I (Escherichia coli K-12) (UniProt P00803); assay: Inhibition of Escherichia coli type 1 signal peptidase lepB assessed as residual activity at 2.5 uM preincubated for 10 mins followed by Dabcyl-VGGTATAYGAFSRPGLE-(EDANS)-OH substrate addition measured after 2 hrs by FRET based assay (reference value: 100%); method in brief: as §1
Chain of Signal peptidase I (Escherichia coli K-12) (P00803 whole entry): as above

[4] = target: Signal peptidase I (Escherichia coli K-12) (UniProt P00803); assay: Inhibition of Escherichia coli type 1 signal peptidase lepB assessed as residual activity at 0.0024 uM preincubated for 10 mins followed by Dabcyl-VGGTATAYGAFSRPGLE-(EDANS)-OH substrate addition measured after 2 hrs by FRET based assay (reference value: 100%); method in brief: as §1
Escherichia coli [5] = assay: Antibacterial activity against tolC deficient Escherichia coli CH3130 after 16 to 20 hrs by broth microdilution method; format: functional; method in brief: as §2
Pseudomonas aeruginosa [6] = assay: Antibacterial activity against efflux defective Pseudomonas aeruginosa PAO750 after 16 to 20 hrs by broth microdilution method; format: functional; method in brief: as §2
[7] = target: Signal peptidase I (Escherichia coli K-12) (UniProt P00803); assay: Inhibition of Escherichia coli type 1 signal peptidase lepB assessed as residual activity at 1.25 uM preincubated for 10 mins followed by Dabcyl-VGGTATAYGAFSRPGLE-(EDANS)-OH substrate addition measured after 2 hrs by FRET based assay (reference value: 100%); method in brief: as §1
[8] = target: Signal peptidase I (Escherichia coli K-12) (UniProt P00803); assay: Inhibition of Escherichia coli type 1 signal peptidase lepB assessed as residual activity at 0.0098 uM preincubated for 10 mins followed by Dabcyl-VGGTATAYGAFSRPGLE-(EDANS)-OH substrate addition measured after 2 hrs by FRET based assay (reference value: 100%); method in brief: as §1
[9] = target: Signal peptidase I (Escherichia coli K-12) (UniProt P00803); assay: Inhibition of Escherichia coli type 1 signal peptidase lepB assessed as residual activity at 0.0049 uM preincubated for 10 mins followed by Dabcyl-VGGTATAYGAFSRPGLE-(EDANS)-OH substrate addition measured after 2 hrs by FRET based assay (reference value: 100%); method in brief: as §1
Acinetobacter baumannii = assay: Antibacterial activity against Acinetobacter baumannii ATCC 19606 after 16 to 20 hrs by broth microdilution method; format: functional; conditions: ATCC 19606 = CIP 70.34 = JCM 6841; method in brief: as §2
Pseudomonas aeruginosa [10] = assay: Antibacterial activity against Pseudomonas aeruginosa PAO1 after 16 to 20 hrs by broth microdilution method; format: functional; method in brief: as §2
[11] = target: Signal peptidase I (Escherichia coli K-12) (UniProt P00803); assay: Inhibition of Escherichia coli type 1 signal peptidase lepB assessed as residual activity at 0.3125 uM preincubated for 10 mins followed by Dabcyl-VGGTATAYGAFSRPGLE-(EDANS)-OH substrate addition measured after 2 hrs by FRET based assay (reference value: 100%); method in brief: as §1
Klebsiella pneumoniae = assay: Antibacterial activity against Klebsiella pneumoniae ATCC 13883 after 16 to 20 hrs by broth microdilution method; format: functional; method in brief: as §2
[12] = target: Signal peptidase I (Escherichia coli K-12) (UniProt P00803); assay: Inhibition of Escherichia coli type 1 signal peptidase lepB assessed as residual activity at 10 uM preincubated for 10 mins followed by Dabcyl-VGGTATAYGAFSRPGLE-(EDANS)-OH substrate addition measured after 2 hrs by FRET based assay (reference value: 100%); method in brief: as §1
[13] = target: Signal peptidase I (Escherichia coli K-12) (UniProt P00803); assay: Inhibition of Escherichia coli type 1 signal peptidase lepB assessed as residual activity at 0.1563 uM preincubated for 10 mins followed by Dabcyl-VGGTATAYGAFSRPGLE-(EDANS)-OH substrate addition measured after 2 hrs by FRET based assay (reference value: 100%); method in brief: as §1
[14] = target: Signal peptidase I (Escherichia coli K-12) (UniProt P00803); assay: Inhibition of Escherichia coli type 1 signal peptidase lepB assessed as residual activity at 0.0391 uM preincubated for 10 mins followed by Dabcyl-VGGTATAYGAFSRPGLE-(EDANS)-OH substrate addition measured after 2 hrs by FRET based assay (reference value: 100%); method in brief: as §1
[15] = target: Signal peptidase I (Escherichia coli K-12) (UniProt P00803); assay: Inhibition of Escherichia coli type 1 signal peptidase lepB assessed as residual activity at 0.0195 uM preincubated for 10 mins followed by Dabcyl-VGGTATAYGAFSRPGLE-(EDANS)-OH substrate addition measured after 2 hrs by FRET based assay (reference value: 100%); method in brief: as §1
[16] = target: Signal peptidase I (Escherichia coli K-12) (UniProt P00803); assay: Inhibition of Escherichia coli type 1 signal peptidase lepB assessed as residual activity at 0.0781 uM preincubated for 10 mins followed by Dabcyl-VGGTATAYGAFSRPGLE-(EDANS)-OH substrate addition measured after 2 hrs by FRET based assay (reference value: 100%); method in brief: as §1
[17] = target: Signal peptidase I (Escherichia coli K-12) (UniProt P00803); assay: Inhibition of Escherichia coli type 1 signal peptidase lepB assessed as residual activity at 0.625 uM preincubated for 10 mins followed by Dabcyl-VGGTATAYGAFSRPGLE-(EDANS)-OH substrate addition measured after 2 hrs by FRET based assay (reference value: 100%); method in brief: as §1
[18] = target: Signal peptidase I (Escherichia coli K-12) (UniProt P00803); assay: Inhibition of Escherichia coli type 1 signal peptidase lepB assessed as residual activity at 0.0012 uM preincubated for 10 mins followed by Dabcyl-VGGTATAYGAFSRPGLE-(EDANS)-OH substrate addition measured after 2 hrs by FRET based assay (reference value: 100%); method in brief: as §1
Staphylococcus aureus = assay: Antibacterial activity against Staphylococcus aureus ATCC 29213 after 16 to 20 hrs by broth microdilution method; format: functional; method in brief: as §2
Escherichia coli [19] = assay: Antibacterial activity against Escherichia coli D22 CGSG 5163 harboring Ips mutant after 16 to 20 hrs by broth microdilution method; format: functional
Method in brief: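 Broth microdilution in cation-adjusted Mueller-Hinton II broth, following EUCAST and CLSI guidelines. Two-fold series at final concentrations 64 down to 0.25 µg/mL, with medium-only and growth controls. Inoculum from fresh colonies (18-24 h, 35 °C ± 2 °C) adjusted to 0.5 McFarland, final ≈5 × 10^5 CFU/mL. Plates incubated unshaken 16-20 h at 35 °C ± 2 °C. MIC read visually as complete inhibition of growth.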

[20] = target: Signal peptidase I (Escherichia coli K-12) (UniProt P00803); assay: Inhibition of Escherichia coli type 1 signal peptidase lepB assessed as residual activity at 5 uM preincubated for 10 mins followed by Dabcyl-VGGTATAYGAFSRPGLE-(EDANS)-OH substrate addition measured after 2 hrs by FRET based assay (reference value: 100%); method in brief: as §1

IC50 (Signal peptidase I): 0.006 µM
MIC (Escherichia coli [1]): 16 µM
SMILES: CCCCCCc1ccc(-c2ccc(C(=O)N3CC(CN)C[C@H]3C(=O)N[C@H](C(=O)N[C@@H](C)C(=O)N[C@@H](CC(N)=O)C(=O)N[C@@H](C)B(O)O)[C@@H](C)O)cc2)cc1 (some centres undefined)
hemolysis at 0.75 h, 100 µM [2]: 2.5%
IC50 (HepG2): 16 µM

SMILES: C[C@@H]1NC(=O)[C@@H](NC(=O)[C@H](C)NC(=O)[C@@H](NC(=O)[C@H](CCCN)NC(=O)C#Cc2ccc(-c3ccccc3)cc2)[C@@H](C)O)Cc2cn(nn2)CCO[C@@H]2C[C@@H]3OB1O[C@@H]3C2
Activity [3]: 17.8%
IC50 (Signal peptidase I): 0.227 µM
Activity [4]: 106%
MIC (Escherichia coli [5]): > 64 µg/mL
MIC (Pseudomonas aeruginosa [6]): > 64 µg/mL
Activity [7]: 22.5%
Activity [8]: 99%
Activity [9]: 97.1%
MIC (Acinetobacter baumannii): > 64 µg/mL
MIC (Pseudomonas aeruginosa [10]): > 64 µg/mL
Activity [11]: 30%
MIC (Escherichia coli [1]): > 64 µg/mL
MIC (Klebsiella pneumoniae): > 64 µg/mL
hemolysis at 0.75 h, 100 µM [2]: 0.01%
Activity [12]: 6.8%
Activity [13]: 58.2%
Activity [14]: 89.3%
Activity [15]: 98.2%
Activity [16]: 73.1%
Activity [17]: 25.8%
Activity [18]: 103%
MIC (Staphylococcus aureus): 32 µg/mL (≈ 38.8 µM)
MIC (Escherichia coli [19]): > 64 µg/mL
IC50 (HepG2): 28.2 µM
Activity [20]: 13.5%

SMILES: CCCCCCc1ccc(-n2cc(C(=O)N[C@@H](CCCN)C(=O)N[C@H](C(=O)N[C@@H](C)C(=O)N[C@H]3Cc4cn(nn4)CCO[C@@H]4C[C@@H]5OB(O[C@@H]5C4)[C@H](C)NC3=O)[C@@H](C)O)ccc2=O)cc1
Activity [3]: 17.3%
IC50 (Signal peptidase I): 0.495 µM
Activity [4]: 101%
MIC (Escherichia coli [5]): > 64 µg/mL
MIC (Pseudomonas aeruginosa [6]): > 64 µg/mL
Activity [7]: 24.3%
Activity [8]: 98.8%
Activity [9]: 101%
MIC (Acinetobacter baumannii): > 64 µg/mL
MIC (Pseudomonas aeruginosa [10]): > 64 µg/mL
Activity [11]: 59.3%
MIC (Escherichia coli [1]): > 64 µg/mL
MIC (Klebsiella pneumoniae): > 64 µg/mL
hemolysis at 0.75 h, 100 µM [2]: 0.03%
Activity [12]: 17%
Activity [13]: 90%
Activity [14]: 98.3%
Activity [15]: 111%
Activity [16]: 95.3%
Activity [17]: 32.6%
Activity [18]: 109%
MIC (Staphylococcus aureus): 64 µg/mL (≈ 70.9 µM)
MIC (Escherichia coli [19]): > 64 µg/mL
IC50 (HepG2): > 64 µM
Activity [20]: 15.8%
